What was measured:
[1] = Inhibition of IL-1 induced p38 MAPK phosphorylation level in TAK1 deficient mouse MEF cells at 500 nM incubated for 1 hr followed by IL-1 stimulation by Western blot analysis relative to control; type: functional
[2] = target: Misshapen-like kinase 1 (Homo sapiens) (UniProt Q8N4C8); assay: Inhibition of ZC3 Lys2 labeling site in human Huh-7 cell lysate at 1 uM by KiNativ Profiling analysis relative to control; type: subcellular
[3] = target: Ribosomal protein S6 kinase alpha-2 (Homo sapiens) (UniProt Q15349); assay: Inhibition of RSK3 Protein Kinase Domain in human A-375 cells at 0.05 uM by KiNativ Profiling analysis relative to control; type: cell-based
[4] = target: Misshapen-like kinase 1 (Homo sapiens) (UniProt Q8N4C8); assay: Inhibition of ZC3/MINK Lys2 labeling site in human A-375 cells at 0.5 uM by KiNativ Profiling analysis relative to control; type: cell-based
[5] = target: T1, Serine/threonine-protein kinase TAO2 (Homo sapiens) (UniProt Q9UL54); assay: Inhibition of TAO2 Lys2 labeling site in human A-375 cells at 0.5 uM by KiNativ Profiling analysis relative to control; type: cell-based
T1 sequence (whole entry): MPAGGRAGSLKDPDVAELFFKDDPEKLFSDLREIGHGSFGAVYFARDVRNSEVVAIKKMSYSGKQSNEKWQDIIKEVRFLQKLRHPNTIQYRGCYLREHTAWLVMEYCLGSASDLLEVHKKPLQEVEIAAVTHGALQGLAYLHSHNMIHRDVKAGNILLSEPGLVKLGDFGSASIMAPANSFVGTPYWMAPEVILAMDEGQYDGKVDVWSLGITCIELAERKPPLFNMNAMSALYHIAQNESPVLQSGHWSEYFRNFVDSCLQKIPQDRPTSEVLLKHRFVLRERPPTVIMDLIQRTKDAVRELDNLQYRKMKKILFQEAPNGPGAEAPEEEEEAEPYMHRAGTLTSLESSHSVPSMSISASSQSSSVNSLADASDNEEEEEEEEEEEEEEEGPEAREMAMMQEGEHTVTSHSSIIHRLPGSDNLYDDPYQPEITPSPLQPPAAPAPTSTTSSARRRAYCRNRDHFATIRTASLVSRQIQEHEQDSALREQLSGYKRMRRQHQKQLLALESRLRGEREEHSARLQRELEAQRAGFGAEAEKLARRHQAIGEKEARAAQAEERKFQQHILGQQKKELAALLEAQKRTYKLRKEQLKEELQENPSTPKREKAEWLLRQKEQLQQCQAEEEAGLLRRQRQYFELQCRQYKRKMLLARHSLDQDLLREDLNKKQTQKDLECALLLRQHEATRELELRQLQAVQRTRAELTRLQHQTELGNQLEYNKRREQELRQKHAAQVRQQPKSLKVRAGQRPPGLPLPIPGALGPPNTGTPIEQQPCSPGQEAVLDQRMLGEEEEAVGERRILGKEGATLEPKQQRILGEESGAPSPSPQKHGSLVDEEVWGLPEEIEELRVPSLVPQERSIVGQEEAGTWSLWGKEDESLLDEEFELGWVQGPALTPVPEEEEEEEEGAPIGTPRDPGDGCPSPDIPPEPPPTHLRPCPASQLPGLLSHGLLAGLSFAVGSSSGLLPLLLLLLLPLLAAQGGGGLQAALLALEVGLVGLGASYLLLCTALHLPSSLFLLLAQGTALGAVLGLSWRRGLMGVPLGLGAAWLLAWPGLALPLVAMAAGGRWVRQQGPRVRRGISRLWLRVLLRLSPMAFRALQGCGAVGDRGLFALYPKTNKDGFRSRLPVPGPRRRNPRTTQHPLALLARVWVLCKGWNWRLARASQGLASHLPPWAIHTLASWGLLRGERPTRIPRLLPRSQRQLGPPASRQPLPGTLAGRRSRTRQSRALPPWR

[6] = target: T2, Mitogen-activated protein kinase kinase kinase 7 (Homo sapiens) (UniProt O43318); assay: Inhibition of TAK1 Lys2 labeling site in human A-375 cells at 0.05 uM by KiNativ Profiling analysis relative to control; type: cell-based
T2 sequence (whole entry): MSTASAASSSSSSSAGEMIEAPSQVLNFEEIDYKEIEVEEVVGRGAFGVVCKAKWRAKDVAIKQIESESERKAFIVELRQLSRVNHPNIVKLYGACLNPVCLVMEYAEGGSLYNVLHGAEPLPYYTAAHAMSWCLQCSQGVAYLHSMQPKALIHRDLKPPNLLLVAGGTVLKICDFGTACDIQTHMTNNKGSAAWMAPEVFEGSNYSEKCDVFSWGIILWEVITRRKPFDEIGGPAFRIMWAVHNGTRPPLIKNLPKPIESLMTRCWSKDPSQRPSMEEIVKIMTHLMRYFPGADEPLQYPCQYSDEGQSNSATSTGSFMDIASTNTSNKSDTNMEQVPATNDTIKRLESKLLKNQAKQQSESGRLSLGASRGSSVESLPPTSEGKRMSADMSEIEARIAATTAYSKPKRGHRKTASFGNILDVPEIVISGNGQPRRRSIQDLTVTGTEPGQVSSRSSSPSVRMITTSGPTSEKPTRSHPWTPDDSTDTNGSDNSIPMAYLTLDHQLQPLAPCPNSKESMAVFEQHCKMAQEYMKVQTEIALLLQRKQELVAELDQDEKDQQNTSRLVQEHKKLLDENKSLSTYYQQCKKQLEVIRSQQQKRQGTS

[7] = target: Serine/threonine-protein kinase 38-like (Homo sapiens) (UniProt Q9Y2H1); assay: Inhibition of NDR2 Lys2 labeling site in human A-375 cells at 0.05 uM by KiNativ Profiling analysis relative to control; type: cell-based
[8] = target: Tyrosine-protein kinase Fyn (Homo sapiens) (UniProt P06241); assay: Inhibition of FYN ACT labeling site in human A-375 cells at 5 uM by KiNativ Profiling analysis relative to control; type: cell-based
[9] = target: Serine/threonine-protein kinase tousled-like 2 (Homo sapiens) (UniProt Q86UE8); assay: Inhibition of TLK2 Lys1 labeling site in human A-375 cells at 0.05 uM by KiNativ Profiling analysis relative to control; type: cell-based
[10] = target: Cyclin-dependent kinase 6 (Homo sapiens) (UniProt Q00534); assay: Inhibition of CDK6 Lys2 labeling site in human A-375 cells at 0.5 uM by KiNativ Profiling analysis relative to control; type: cell-based
Summary of the method: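 Live A375 melanoma cells were treated with compound at 5 or 0.5 μM. The cells were then lysed, and the lysates were labeled with a lysine-reactive ATP or ADP-biotin acyl probe (KiNativ). Inhibition is the compound's protection of each kinase labeling-site peptide from probe labeling, relative to untreated control.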

Misshapen-like kinase 1 (Homo sapiens), sequence (Q8N4C8 whole entry, looked up, the tested form may be a part): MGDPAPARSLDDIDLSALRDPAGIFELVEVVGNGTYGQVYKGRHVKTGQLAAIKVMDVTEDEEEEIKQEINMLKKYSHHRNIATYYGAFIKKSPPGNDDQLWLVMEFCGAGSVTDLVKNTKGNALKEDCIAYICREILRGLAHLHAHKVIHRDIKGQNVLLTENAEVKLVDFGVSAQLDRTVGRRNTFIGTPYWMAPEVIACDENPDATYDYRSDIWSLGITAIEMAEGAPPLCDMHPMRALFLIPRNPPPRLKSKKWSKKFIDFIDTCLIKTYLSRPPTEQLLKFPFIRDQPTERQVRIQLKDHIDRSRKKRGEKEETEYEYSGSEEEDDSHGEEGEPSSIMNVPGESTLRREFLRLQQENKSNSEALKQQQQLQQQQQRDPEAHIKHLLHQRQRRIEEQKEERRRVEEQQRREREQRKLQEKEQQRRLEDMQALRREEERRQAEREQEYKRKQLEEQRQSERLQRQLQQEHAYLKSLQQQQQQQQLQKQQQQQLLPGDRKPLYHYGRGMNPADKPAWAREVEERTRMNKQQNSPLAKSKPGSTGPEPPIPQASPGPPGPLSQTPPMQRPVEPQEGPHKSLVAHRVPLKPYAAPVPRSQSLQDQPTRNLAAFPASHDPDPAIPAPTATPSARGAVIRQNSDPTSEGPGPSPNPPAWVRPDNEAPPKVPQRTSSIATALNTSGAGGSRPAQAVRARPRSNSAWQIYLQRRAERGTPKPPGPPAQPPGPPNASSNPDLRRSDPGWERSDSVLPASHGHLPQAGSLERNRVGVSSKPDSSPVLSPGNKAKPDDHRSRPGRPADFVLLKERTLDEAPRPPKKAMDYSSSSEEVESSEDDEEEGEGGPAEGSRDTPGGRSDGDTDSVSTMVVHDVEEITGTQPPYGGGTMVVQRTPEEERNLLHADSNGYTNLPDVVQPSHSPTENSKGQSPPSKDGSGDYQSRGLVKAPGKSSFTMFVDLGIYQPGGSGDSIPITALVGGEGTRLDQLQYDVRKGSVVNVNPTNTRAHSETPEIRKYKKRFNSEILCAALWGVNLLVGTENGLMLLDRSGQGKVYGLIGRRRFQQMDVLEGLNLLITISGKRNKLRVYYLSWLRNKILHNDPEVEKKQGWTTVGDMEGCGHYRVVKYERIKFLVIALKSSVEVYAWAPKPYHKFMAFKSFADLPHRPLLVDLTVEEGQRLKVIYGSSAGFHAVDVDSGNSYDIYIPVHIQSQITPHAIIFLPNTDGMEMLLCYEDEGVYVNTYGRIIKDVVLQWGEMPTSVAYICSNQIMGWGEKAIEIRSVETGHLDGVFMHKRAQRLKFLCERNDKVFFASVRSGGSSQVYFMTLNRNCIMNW
Ribosomal protein S6 kinase alpha-2 (Homo sapiens), sequence (Q15349 whole entry, the tested form may be a part): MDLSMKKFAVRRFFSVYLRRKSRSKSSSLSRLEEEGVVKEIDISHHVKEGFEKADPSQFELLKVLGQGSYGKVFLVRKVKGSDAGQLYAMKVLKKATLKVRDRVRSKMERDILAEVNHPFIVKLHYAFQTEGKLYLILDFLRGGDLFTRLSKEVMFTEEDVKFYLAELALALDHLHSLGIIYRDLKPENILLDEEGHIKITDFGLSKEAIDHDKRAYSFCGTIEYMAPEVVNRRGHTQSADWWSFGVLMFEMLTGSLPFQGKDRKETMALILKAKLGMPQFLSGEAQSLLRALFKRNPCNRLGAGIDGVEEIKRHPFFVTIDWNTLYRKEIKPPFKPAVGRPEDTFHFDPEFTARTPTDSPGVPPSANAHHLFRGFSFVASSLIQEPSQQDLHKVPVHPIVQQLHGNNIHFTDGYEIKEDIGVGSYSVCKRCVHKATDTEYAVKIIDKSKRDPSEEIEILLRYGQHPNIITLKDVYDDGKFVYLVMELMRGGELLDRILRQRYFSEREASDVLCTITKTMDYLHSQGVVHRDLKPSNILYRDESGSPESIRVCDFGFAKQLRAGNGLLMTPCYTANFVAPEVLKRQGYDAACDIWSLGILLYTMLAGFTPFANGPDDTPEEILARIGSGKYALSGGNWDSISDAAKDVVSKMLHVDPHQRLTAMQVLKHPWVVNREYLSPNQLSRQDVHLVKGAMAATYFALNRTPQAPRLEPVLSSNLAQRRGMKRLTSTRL
Serine/threonine-protein kinase tousled-like 2 (Homo sapiens), sequence (Q86UE8 whole entry, looked up): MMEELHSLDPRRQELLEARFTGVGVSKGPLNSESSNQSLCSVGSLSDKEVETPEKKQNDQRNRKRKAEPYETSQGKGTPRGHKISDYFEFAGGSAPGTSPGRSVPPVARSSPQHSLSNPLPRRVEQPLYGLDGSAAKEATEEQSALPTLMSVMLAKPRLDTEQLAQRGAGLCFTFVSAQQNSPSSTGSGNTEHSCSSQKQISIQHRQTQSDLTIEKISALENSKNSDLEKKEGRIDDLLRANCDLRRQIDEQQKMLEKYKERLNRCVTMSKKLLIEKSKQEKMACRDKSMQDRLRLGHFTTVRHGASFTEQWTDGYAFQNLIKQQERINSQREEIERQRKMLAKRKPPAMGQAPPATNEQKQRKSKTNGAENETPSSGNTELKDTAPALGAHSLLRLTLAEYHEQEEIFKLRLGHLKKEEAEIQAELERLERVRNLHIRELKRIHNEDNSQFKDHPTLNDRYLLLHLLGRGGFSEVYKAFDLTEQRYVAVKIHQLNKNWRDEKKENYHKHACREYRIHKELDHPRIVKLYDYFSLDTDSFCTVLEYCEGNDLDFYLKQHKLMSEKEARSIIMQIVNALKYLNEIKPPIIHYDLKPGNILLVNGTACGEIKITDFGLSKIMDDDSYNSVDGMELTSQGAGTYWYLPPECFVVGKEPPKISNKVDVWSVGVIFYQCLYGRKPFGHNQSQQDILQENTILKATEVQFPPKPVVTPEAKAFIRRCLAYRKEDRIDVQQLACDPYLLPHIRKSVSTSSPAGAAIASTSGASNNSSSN
Cyclin-dependent kinase 6 (Homo sapiens), sequence (Q00534 whole entry): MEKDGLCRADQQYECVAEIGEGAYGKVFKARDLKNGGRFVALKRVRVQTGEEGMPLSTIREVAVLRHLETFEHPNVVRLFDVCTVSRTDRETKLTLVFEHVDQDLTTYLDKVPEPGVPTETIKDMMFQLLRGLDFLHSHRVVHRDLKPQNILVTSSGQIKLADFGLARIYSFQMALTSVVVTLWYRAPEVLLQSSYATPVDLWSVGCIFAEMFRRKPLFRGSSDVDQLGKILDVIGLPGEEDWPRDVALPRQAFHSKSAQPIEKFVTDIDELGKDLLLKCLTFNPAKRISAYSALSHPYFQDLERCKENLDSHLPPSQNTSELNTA
Serine/threonine-protein kinase 38-like (Homo sapiens), sequence (Q9Y2H1 2-464 limits assumed): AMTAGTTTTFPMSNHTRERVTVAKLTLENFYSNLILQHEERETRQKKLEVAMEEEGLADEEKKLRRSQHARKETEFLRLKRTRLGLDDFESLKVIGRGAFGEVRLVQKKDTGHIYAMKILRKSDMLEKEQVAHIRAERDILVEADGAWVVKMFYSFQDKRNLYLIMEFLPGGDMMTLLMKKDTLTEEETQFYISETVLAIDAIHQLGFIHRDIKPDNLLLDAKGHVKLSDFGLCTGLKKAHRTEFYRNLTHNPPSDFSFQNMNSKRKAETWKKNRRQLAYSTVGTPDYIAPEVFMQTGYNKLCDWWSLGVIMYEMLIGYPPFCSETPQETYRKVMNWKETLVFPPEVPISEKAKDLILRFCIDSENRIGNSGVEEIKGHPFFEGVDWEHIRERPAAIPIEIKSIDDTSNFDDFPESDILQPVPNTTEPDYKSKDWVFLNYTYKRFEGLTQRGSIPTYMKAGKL
Tyrosine-protein kinase Fyn (Homo sapiens), sequence (P06241 2-537 limits assumed): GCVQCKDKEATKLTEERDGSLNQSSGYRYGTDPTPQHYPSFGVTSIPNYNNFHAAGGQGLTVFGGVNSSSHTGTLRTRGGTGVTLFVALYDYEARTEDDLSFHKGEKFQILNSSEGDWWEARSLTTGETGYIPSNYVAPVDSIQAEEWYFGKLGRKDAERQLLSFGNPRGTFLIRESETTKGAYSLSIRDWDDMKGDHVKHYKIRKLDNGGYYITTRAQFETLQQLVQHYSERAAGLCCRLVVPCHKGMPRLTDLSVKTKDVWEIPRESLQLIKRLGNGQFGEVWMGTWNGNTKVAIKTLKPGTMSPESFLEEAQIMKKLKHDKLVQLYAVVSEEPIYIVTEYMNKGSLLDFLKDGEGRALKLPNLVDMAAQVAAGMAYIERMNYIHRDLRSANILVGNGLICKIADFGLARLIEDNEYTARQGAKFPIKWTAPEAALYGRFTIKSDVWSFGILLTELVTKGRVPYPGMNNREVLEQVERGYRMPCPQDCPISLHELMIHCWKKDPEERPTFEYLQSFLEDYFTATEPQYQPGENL

Work on `CNc1cc(Oc2cc(C(=O)Nc3cc(N4CCN(C)CC4)cc(C(F)(F)F)c3)ccc2C)ncn1` yielded an inhibition at 0.5 µM [1] of 100% and an inhibition [2] of 2.7%.

`CCN1CCN(Cc2ccc(NC(=O)c3ccc(C)c(/C=C/c4cnc5[nH]ccc5c4OC)c3)cc2C(F)(F)F)CC1` showed an inhibition [3] of 1.4%, an inhibition [4] of 48.1% and an inhibition [5] of 37.1%. For the same compound, the inhibition [6] was 71.8%, the inhibition [7] was 11.6% and the inhibition [8] was over 99%. The inhibition [9] was 17.1% and the inhibition [10] was 11.4%.

In the case of `CNc1cc(Oc2cc(C(=O)Nc3cc(-n4cnc(C)c4)cc(C(F)(F)F)c3)ccc2C)ncn1`, the inhibition at 0.5 µM [1] is reported as 100% and the inhibition [2] is reported as 24.1%.

`CCN1CCN(Cc2ccc(NC(=O)c3ccc(C)c(Oc4ccnc5[nH]ccc45)c3)cc2C(F)(F)F)CC1` gave an inhibition [3] of -4.7%, an inhibition [4] of 70.8% and an inhibition [5] of 42.8%. The inhibition [6] was 88.7%, the inhibition [7] was 14.8% and the inhibition [8] was 89.6%. The inhibition [9] was 13.4% and the inhibition [10] was 3.9%.
